Test results published in paper PMC3767132 (Organic & biomolecular chemistry, 2012).
Like-named read-outs stand apart in the source and are kept apart here.

Key:
hMetAP2 = hMetAP2 (Homo sapiens, UniProt P50579); test: human MetAP2 enzyme assay; type: biochemical
HUVEC [1] = test: HUVEC proliferation assay using [3H]-thymidine incorporation; type: cell-based, human
HeLa = HeLa proliferation assay, 3H-T uptake; type: cell-based; conditions: for IC50: Homo sapiens, HeLa, read-out: IC50 3H-T Uptake HeLa
Jurkat-T = test: Jurkat T proliferation assay, 3H-T uptake; type: cell-based; conditions: for IC50: Homo sapiens, Jurkat, read-out: IC50 3H-T Uptake Jurkat-T
HUVEC [2] = test: HUVEC cell-viability assay using calcein-AM; type: cell-based, human; conditions: for IC50: Homo sapiens, HUVEC, read-out: IC50 Calcein-AM HUVEC
HFF = HFF cell-viability assay using calcein-AM; type: cell-based, human; conditions: for IC50: Homo sapiens, HFF, read-out: IC50 Calcein-AM HFF
SIRT1 = test: Immunoblot of Ac-p53; type: cell-based, human; conditions: for Immunoblot Ac-p53: compound treated HUVEC lysates, 24 h, signal relative to DMSO = 1.0
In short: (§1)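 HUVEC were exposed to test compound for 24 h, typically at 5 μM (some up to 10 μM), with DMSO as negative control. Lysates were immunoblotted for Met-14-3-3γ, 14-3-3γ, Ac-p53 and total p53. Band densities were taken as Met-14-3-3γ/14-3-3γ and Ac-p53/p53 per lane, relative to DMSO = 1.0. Ac-p53 was scored −(<2.0), +(2.0–7.0), ++(7.1–11.6), +++(>11.6).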

MetAP = test: Immunoblot of Met-14-3-3γ; type: cell-based, human; conditions: for Immunoblot Met-14-3-3γ: compound treated HUVEC lysates, 24 h, signal relative to DMSO = 1.0
In short: as §1

sirtuin 1 (SIRT1) = conditions: read-out: IC50 SIRT1; cited from earlier work
hMetAP1 = hMetAP1 (Homo sapiens, UniProt P53582); test: human MetAP1 enzyme assay; type: biochemical; conditions: for IC50: 10 μM Co2+
HUVEC [3] = test: Cytotoxicity seen on treatment of HUVEC for immunoblotting; type: cell-based, human; conditions: 0.5 μM for 24 h
[4] = Metal complexation by UV-vis spectra in MetAP assay buffer; type: physicochemical; conditions: 10 μM in MetAP assay buffer
In short: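 UV–vis absorption spectra recorded for the test compound at 10 μM in MetAP assay buffer, without and with metal ions. Metals were added as MnCl2 or CoCl2 at 10 μM, a buffer and metal level chosen to emulate the enzyme assay. Complexation was read as shifts in λmax and changes in band intensity.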

HUVEC [5] = test: DCF-DA assay of ROS levels in HUVEC; type: cell-based, human; conditions: HUVEC treated with 10 μM, data not shown
[6] = Homo sapiens, HUVEC, read-out: IC50 HUVEC, proliferation, 3H-T uptake
[7] = Homo sapiens, HUVEC, read-out: IC50 HUVEC
[8] = read-out: IC50 hMetAP1, enzyme assay
[9] = read-out: IC50 hMetAP2, enzyme assay, 10 μM Mn2+
[10] = up to 10 μM, HUVEC, data not shown

Chain of hMetAP2 (P50579 whole entry): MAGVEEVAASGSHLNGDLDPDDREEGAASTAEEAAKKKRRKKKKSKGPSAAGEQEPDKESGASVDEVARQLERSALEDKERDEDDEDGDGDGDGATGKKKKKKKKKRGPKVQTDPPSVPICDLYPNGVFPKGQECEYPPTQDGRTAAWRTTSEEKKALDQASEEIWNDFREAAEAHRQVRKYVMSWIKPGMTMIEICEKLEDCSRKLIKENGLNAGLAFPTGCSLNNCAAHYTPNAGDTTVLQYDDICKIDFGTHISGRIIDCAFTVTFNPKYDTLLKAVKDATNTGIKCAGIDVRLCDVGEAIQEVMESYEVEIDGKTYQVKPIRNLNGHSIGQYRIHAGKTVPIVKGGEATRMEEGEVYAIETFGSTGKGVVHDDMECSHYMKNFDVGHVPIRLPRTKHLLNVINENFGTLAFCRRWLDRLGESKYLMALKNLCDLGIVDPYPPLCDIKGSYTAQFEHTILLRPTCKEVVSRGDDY

O=[N+]([O-])c1ccc(O)c2ncccc12 [Entry 5, Nitroxoline, reference compound] gave an inhibition at 10 µM (hMetAP2; read-out: inhibition of MetAP2 activity in HTS) of over 90%, an IC50 (HUVEC [1]; [6]) of 1900 ± 300 nM and an IC50 (HeLa) of 3970 ± 900 nM. For the same molecule, the IC50 (Jurkat-T) was 1580 ± 300 nM, the IC50 (HUVEC [2]) was 5130 ± 1200 nM and the “b = bottom value of the curve, Calcein-AM HFF” value (HFF) was 21%. For the same molecule, the IC50 (HFF) was 3690 ± 1000 nM, the “Immunoblot Ac-p53” value (SIRT1) was “++ (++, 7.1–11.6)” and the “Immunoblot Met-14-3-3γ” value (MetAP) was “+ (+, ≥1.5)”. For the same molecule, the IC50 (sirtuin 1 (SIRT1)) was 20200 nM.

With O=C(Nc1cc(Cl)cc(Cl)c1)Oc1ccc(Cl)c2cccnc12 [Entry 24, 5-Chloroquinolin-8-yl 3,5-dichlorophenylcarbamate] the IC50 (hMetAP1; IC50 hMetAP1, enzyme assay) was over 15000 nM, the IC50 (hMetAP2) was 24 ± 7 nM and the IC50 (HUVEC [1]; [6]) was 324 ± 60 nM. For the same molecule, the IC50 (HUVEC [2]) was 746 ± 190 nM, the “b = bottom value of the curve, Calcein-AM HFF” value (HFF) was 17% and the IC50 (HFF) was 2690 ± 500 nM. For the same molecule, the “cytotoxicity in HUVEC” value (HUVEC [3]) was “not enough cells were left” and the “complexation with Mn2+ and Co2+ ions (UV-vis)” value (shortened to “complexation”) [4] was “lack of complexation”.

With Cc1ccc(S(=O)(=O)Nc2ccc(N=O)c3cccnc23)cc1 [Entry 54, 4-methyl-N-(5-nitrosoquinolin-8-yl)benzene-sulfonamide] the IC50 (hMetAP1; IC50 hMetAP1, enzyme assay) was 10500 ± 900 nM, the “b = bottom value in the dose-response curve, hMetAP1” value (hMetAP1; noted only when above 15%) was 18% and the IC50 (hMetAP2) was over 15000 nM. It also gave an IC50 (HUVEC [1]; [7]) of 204 ± 20 nM, an IC50 (HeLa) of 590 ± 100 nM and an IC50 (Jurkat-T) of 450 ± 50 nM. For the same molecule, the IC50 (HUVEC [2]) was 1320 ± 200 nM, the “b = bottom value of the curve, Calcein-AM HFF” value (HFF) was 22% and the IC50 (HFF) was 782 ± 130 nM. The “Immunoblot Ac-p53” value (SIRT1) was “− (−, <2.0)”, the “Immunoblot Met-14-3-3γ” value (MetAP) was “+ (+, ≥1.5)” and the “complexation” value [4] was “formation of chelates”.

For CN(C)S(=O)(=O)Oc1ccc([N+](=O)[O-])c2cccnc12 [Entry 48, 5-nitroquinolin-8-yl dimethylsulfamate], the IC50 (hMetAP1; [8]) was over 15000 nM, the IC50 (hMetAP2; [9]) was 57 ± 15 nM and the IC50 (HUVEC [1]; [7]) was 770 ± 100 nM. For the same molecule, the IC50 (HeLa) was 2410 ± 800 nM, the IC50 (Jurkat-T) was 1730 ± 200 nM and the IC50 (HUVEC [2]) was 4210 ± 1400 nM. For the same molecule, the “b = bottom value of the curve, Calcein-AM HFF” value (HFF) was 23%, the IC50 (HFF) was 2260 ± 300 nM and the “concentration of maximal sirtuin inhibition (biphasic mode)” value (SIRT1; HUVEC immunoblot, Ac-p53) was “around 2 μM”. For the same molecule, the “Immunoblot Ac-p53” value (SIRT1) was “+++ (+++, >11.6)”, the “Immunoblot Met-14-3-3γ” value (MetAP) was “+ (+, ≥1.5)” and the “complexation” value [4] was “does form chelates”.

With O=C(Nc1ccc(O)c2ncccc12)c1ccccc1 [Entry 40] the IC50 (hMetAP1; [8]) was 6450 nM, the IC50 (hMetAP2; [9]) was over 40000 nM and the IC50 (HUVEC [1]; read-out: IC50 HUVEC, proliferation, 3H-T uptake) was 789 ± 110 nM. The “Immunoblot Ac-p53” value (SIRT1) was “+++ (+++, >11.6)”, the “Immunoblot Met-14-3-3γ” value (MetAP) was “+ (+, ≥1.5)” and the “complexation” value [4] was “signs of complex formation”.

In the case of O=Nc1ccc(O)c2ncccc12 [Entry 33, 5-nitrosoquinolin-8-ol], the IC50 (hMetAP1; IC50 hMetAP1, enzyme assay) is reported as over 15000 nM, the IC50 (hMetAP2) is reported as over 50000 nM and the IC50 (HUVEC [1]; [7]) is reported as 364 ± 200 nM. It also gave an IC50 (HeLa) of 640 ± 200 nM, an IC50 (Jurkat-T) of 360 ± 70 nM and an IC50 (HUVEC [2]) of 3720 ± 800 nM. The “b = bottom value of the curve, Calcein-AM HFF” value (HFF) was 17%, the IC50 (HFF) was 9080 ± 1200 nM and the “Immunoblot Ac-p53” value (SIRT1) was “+ (+, 2.0–7.0)”. The “Immunoblot Met-14-3-3γ” value (MetAP) was “− (−, >1.5)”, the “ROS levels (DCF-DA)” value (HUVEC [5]) was “failed to observe any significant increase” and the “affinity for Mn2+ (UV-vis)” value [4] was “very little affinity”.

In the case of Nc1ccc(O)c2ncccc12 [Entry 34, 5-aminoquinolin-8-ol], the IC50 (hMetAP1; IC50 hMetAP1, enzyme assay) is reported as 8920 ± 1200 nM, the IC50 (hMetAP2) is reported as 11900 nM and the “b = bottom value in the dose-response curve, hMetAP2” value (hMetAP2; noted only when above 15%) is reported as 26%. The IC50 (HUVEC [1]; [7]) was 218 ± 40 nM, the “more potent against HUVEC than HeLa” value (HeLa; 3H-T uptake) was “about 8 times” and the IC50 (HeLa) was 2360 ± 500 nM. For the same molecule, the “more potent against HUVEC than Jurkat T” value (Jurkat-T; 3H-T uptake) was “about 8 times”, the IC50 (Jurkat-T) was 1280 ± 300 nM and the “b = bottom value of the curve, Calcein-AM HUVEC” value (HUVEC [2]) was 19%. For the same molecule, the IC50 (HUVEC [2]) was 1840 nM, the “b = bottom value of the curve, Calcein-AM HFF” value (HFF) was 38% and the IC50 (HFF) was 37300 ± 2100 nM. The “selectivity for HUVEC inhibition than HFF” value (HFF; calcein-AM) was about 30 times, the “Immunoblot Ac-p53” value (SIRT1) was “− (−, <2.0)” and the “effect on the levels of Ac-p53” value (SIRT1; [10]) was “no effect”. For the same molecule, the “Immunoblot Met-14-3-3γ” value (MetAP) was “− (−, >1.5)” and the “effect on the levels of Met-14-3-3γ” value (MetAP; [10]) was “no effect”.
